Experimental data published in ChEMBL document CHEMBL1773067.
The source made the active and inactive calls. The rule behind the calls is not given here.

How the values were obtained:
[1] = target: T1, Phosphotyrosine-protein phosphatase PTPB (Mycobacterium tuberculosis, UniProt P96830); assay: Inhibition of Mycobacterium tuberculosis N-terminal His6-tagged PTPB
T1 sequence (P96830 whole entry): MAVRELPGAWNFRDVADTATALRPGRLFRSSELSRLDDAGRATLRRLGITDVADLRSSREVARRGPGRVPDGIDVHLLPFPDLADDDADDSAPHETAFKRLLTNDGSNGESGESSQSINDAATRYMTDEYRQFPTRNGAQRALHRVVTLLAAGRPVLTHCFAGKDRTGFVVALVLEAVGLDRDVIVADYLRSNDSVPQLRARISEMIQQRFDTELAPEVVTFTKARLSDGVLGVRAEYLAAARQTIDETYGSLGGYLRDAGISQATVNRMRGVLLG

[2] = target: T1, Phosphotyrosine-protein phosphatase PTPB; assay: Inhibition of Mycobacterium tuberculosis N-terminal His6-tagged PTPB preincubated with compound for 30 mins before pNPP substrate addition by microplate spectrophotometer analysis
[3] = target: T2, Phosphotyrosine-protein phosphatase PTPB (Mycobacterium tuberculosis) (UniProt P96830); assay: Inhibition of Mycobacterium tuberculosis N-terminal His6-tagged PTPB at 20 uM using pNPP as substrate
T2 sequence (whole entry): T1 sequence (P96830 whole entry)

[4] = target: T2, Phosphotyrosine-protein phosphatase PTPB (Mycobacterium tuberculosis); settings: RAW, 5 to 10 uM
[5] = test system: Mycobacterium tuberculosis; assay: Antimycobacterial activity against Mycobacterium tuberculosis Erdman ATCC 35801 after 7 days by microplate alamar blue assay; assay type: functional; settings: Erdman ATCC 35801, 168 h
In short: (§1)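 MABA read-out after 7 day incubation in Middlebrook 7H12 medium against replicating M. tuberculosis cultures.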

[6] = target: T1, Phosphotyrosine-protein phosphatase PTPB; assay: Inhibition of Mycobacterium tuberculosis PTPB expressed in Escherichia coli after 5 mins by microplate spectrophotometer analysis
J774.A1 = assay: Cytotoxicity at mouse J774A1 cells up to 100 uM after 72 hrs by MTS assay; assay type: cell-based; settings: j774.a1, 72 h
In short: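 J774A.1 cells exposed 72 h; viability from MTS conversion to formazan.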

[7] = test system: Mycobacterium tuberculosis; assay: Antimycobacterial activity against Mycobacterium tuberculosis H37Rv after 7 days by microplate alamar blue assay; assay type: functional; settings: 168 h; in short: as §1
[8] = test system: Mycobacterium tuberculosis; assay: Potentiation of IFN-gamma-induced antimycobacterial activity against Mycobacterium tuberculosis Erdman ATCC 35801 infected in mouse J774A.1 cells assessed as decrease in bacterial load at 10 uM after 7 days; assay type: functional, organism-based
In short: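 J774A.1 macrophages on cover slips infected 1 h at 37°C with M. tuberculosis Erdman (1-3 x10⁵ CFU/ml), rinsed, 16 h at 37°C/5% CO₂, then compound 10 µM with amikacin and IFN-γ 50 U/mL; triplicates. After 7 days cells lysed with 0.25% SDS, dilutions plated on 7H11 agar, colonies counted after 2-3 weeks.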

[9] = target: T1, Phosphotyrosine-protein phosphatase PTPB; assay: Non-competitive inhibition of Mycobacterium tuberculosis N-terminal His6-tagged PTPB assessed as production of p-nitrophenol from pNPP substrate by Lineweaver-Burk plot analysis
[10] = target: T1, Phosphotyrosine-protein phosphatase PTPB; assay: Competitive inhibition of Mycobacterium tuberculosis N-terminal His6-tagged PTPB assessed as production of p-nitrophenol from pNPP substrate by Lineweaver-Burk plot analysis
[11] = target: T2, Phosphotyrosine-protein phosphatase PTPB (Mycobacterium tuberculosis); assay: Inhibition of Mycobacterium tuberculosis PTPB expressed in mouse RAW 264.7 cells assessed as restoration of IFN gamma-induced ERK1/ERK2 phosphorylation after 30 mins by Western blotting; assay type: cell-based
In short: (§2)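 RAW 264.7 macrophages (DMEM, 10% FBS, 37°C, 5% CO₂) stably expressing HA-tagged mPTPB (electroporation, G418 0.5 mg/ml selection 2 weeks). Cells at 80% confluency lysed in Triton X-100 buffer with phosphatase/protease inhibitors; pERK1/2 detected by western blot.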

[12] = target: T2, Phosphotyrosine-protein phosphatase PTPB (Mycobacterium tuberculosis); assay: Inhibition of Mycobacterium tuberculosis PTPB expressed in mouse RAW 264.7 cells assessed as restoration of IFN gamma-induced ERK1/ERK2 phosphorylation at 10 uM after 30 mins by Western blotting; assay type: cell-based; in short: as §2
[13] = target: T2, Phosphotyrosine-protein phosphatase PTPB (Mycobacterium tuberculosis); assay: Inhibition of Mycobacterium tuberculosis PTPB expressed in mouse RAW 264.7 cells assessed as restoration of IFN gamma-induced ERK1/ERK2 phosphorylation at 15 uM after 30 mins by Western blotting; assay type: cell-based; in short: as §2

Compound: COc1ccccc1CNC(=O)C(=O)NC(C)C(c1cccs1)N1CCN(c2ccc(F)cc2)CC1 (configuration not stated)
- IC50 [1]: 11.4 µM
- IC50 [2]: 15.8 µM

Compound: CCN1CCN(C(c2cccs2)C(C)NC(=O)C(=O)N2CCOCC2)CC1 (configuration not stated)
- inhibition [3]: inactive

Compound: CC(NC(=O)C(=O)NCCc1c[nH]c2ccccc12)C(c1cccs1)N1CCN(c2ccc(F)cc2)CC1 (configuration not stated)
- IC50 [1]: 12.1 µM
- IC50 [2]: 17.5 µM

Compound: CCCCc1ccc(NS(=O)(=O)c2ccc3c4c(cccc24)C(=O)N3)cc1
- inhibition [4]: Active
- MIC [5]: > 100 µM
- IC50 [6]: 1.3 µM
- Activity (J774.A1): Non-toxic
- MIC [7]: > 100 µM
- IC50 [1]: 1.2 µM
- Activity [8]: Active
- Ki [9]: 1.1 µM
- IC50 [2]: 1.4 µM

Compound: Cc1ccccc1NS(=O)(=O)c1ccc2c3c(cccc13)C(=O)N2
- inhibition [3]: inactive

Compound: O=C1Nc2ccc(S(=O)(=O)N(CCO)CCO)c3cccc1c23
- inhibition [3]: inactive

Compound: CC(NC(=O)C(=O)N1CCCCC1)C(c1cccs1)N1CCN(c2ccc(F)cc2)CC1 (configuration not stated)
- inhibition [3]: inactive

Compound: CC(NS(=O)(=O)c1ccc2c3c(cccc13)C(=O)N2)C1C2CC3CC(C2)CC1C3 (configuration not stated)
- inhibition [3]: inactive

Compound: CC(NC(=O)C(=O)N1CCCCC1)C(c1cccs1)N1CCN(C)CC1 (configuration not stated)
- inhibition [3]: inactive

Compound: CC(NC(=O)C(=O)NCc1cccnc1)C(c1cccs1)N1CCN(c2ccc(F)cc2)CC1 (configuration not stated)
- IC50 [6]: 11.5 µM
- IC50 [1]: 9.1 µM
- Ki [10]: 4 µM
- inhibition [11]: Dose-dependent effect
- IC50 [2]: 14 µM

Compound: CC(NC(=O)C(=O)N1CCCCC1)C(c1cccs1)N1CCN(c2ccccc2)CC1 (configuration not stated)
- inhibition [3]: inactive

Compound: NS(=O)(=O)c1ccc2c3c(cccc13)C(=O)N2
- inhibition [12]: inactive
- inhibition [3]: inactive

Compound: CCCCCOC(=O)c1c(C)oc2ccc(NS(=O)(=O)c3ccc4c5c(cccc35)C(=O)N4)cc12
- IC50 [1]: 21.1 µM
- IC50 [2]: 20.8 µM

Compound: O=C1Nc2ccc(S(=O)(=O)NCCO)c3cccc1c23
- inhibition [3]: inactive

Compound: O=C1Nc2ccc(S(=O)(=O)NCc3ccccc3)c3cccc1c23
- inhibition [3]: inactive

Compound: Cc1cccc(NS(=O)(=O)c2ccc3c4c(cccc24)C(=O)N3)c1C
- inhibition [3]: inactive

Compound: O=C1Nc2ccc(S(=O)(=O)Nc3ccc4oc5c(c4c3)CCCC5)c3cccc1c23
- IC50 [1]: 10.3 µM
- IC50 [2]: 10.8 µM

Compound: COc1ccc(N2CCN(C(c3cccs3)C(C)NC(=O)C(=O)NCc3ccco3)CC2)cc1 (configuration not stated)
- MIC [5]: > 100 µM
- IC50 [6]: 5.6 µM
- Activity (J774.A1): Non-toxic
- MIC [7]: > 100 µM
- IC50 [1]: 4.8 µM
- Activity [8]: Active
- Ki [10]: 3.2 µM
- inhibition [11]: Dose-dependent effect
- IC50 [2]: 6.3 µM

Compound: CC(NC(=O)C(=O)NCc1ccc2c(c1)OCO2)C(c1cccs1)N1CCN(c2ccccc2)CC1 (configuration not stated)
- IC50 [1]: 30.4 µM
- IC50 [2]: 25.1 µM

Compound: CNS(=O)(=O)c1ccc2c3c(cccc13)C(=O)N2
- inhibition [3]: inactive

Compound: COc1ccc(N2CCN(C(c3cccs3)C(C)NC(=O)C(=O)N3CCCC3)CC2)cc1 (configuration not stated)
- inhibition [3]: inactive

Compound: CCN1CCN(C(c2cccs2)C(C)NC(=O)C(=O)NCCc2c[nH]c3ccccc23)CC1 (configuration not stated)
- inhibition [3]: inactive

Compound: O=C1Nc2ccc(S(=O)(=O)Nc3cc(Cl)c(O)c4ccccc34)c3cccc1c23
- IC50 [1]: 15.5 µM
- IC50 [2]: 12.8 µM

Compound: Cc1oc2ccc(NS(=O)(=O)c3ccc4c5c(cccc35)C(=O)N4)cc2c1C(=O)OC(C)C
- inhibition [3]: inactive

Compound: CCCCCCCOC(=O)c1c(C)oc2ccc(NS(=O)(=O)c3ccc4c5c(cccc35)C(=O)N4)cc12
- IC50 [1]: 19.5 µM
- IC50 [2]: 22.8 µM

Compound: CC(NC(=O)C(=O)NCc1ccco1)C(c1cccs1)N1CCN(C)CC1 (configuration not stated)
- inhibition [3]: inactive

Compound: COc1ccc(N2CCN(C(c3cccs3)C(C)NC(=O)C(=O)N3CCCCC3)CC2)cc1 (configuration not stated)
- inhibition [13]: inactive
- inhibition [3]: inactive

Compound: O=C1Nc2ccc(S(=O)(=O)N3CCOCC3)c3cccc1c23
- inhibition [3]: inactive
